Reference: ChEMBL document CHEMBL3407394, “Synthesis and in vitro anticancer activity evaluation of novel bioreversible phosphate inositol derivatives” (Eur J Med Chem, 2015)

Key:
A549 = test: Cytotoxicity against human A549 cells assessed as growth inhibition at 10 ug/ml after 72 hrs by MTT assay; format: functional; details: A549, 72 h, read-out: GI
Method in brief: (§1)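 Single-concentration screen in A549, HeLa or MDA-MB-231 cells cultured in DMEM, 10% FBS, 1% penicillin/streptomycin. About 1000 cells/well were preincubated 12 h, and compound diluted in DMEM to the final well concentration (0.5% DMSO) for 72 h at 37 °C, 5% CO2. Readout was MTT 4 h, DMSO-solubilized formazan, OD570, with inhibition relative to DMSO vehicle. Cisplatin in 1% NaCl (pH 7) served as positive control.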

MDA-MB-231 = test: Cytotoxicity against human MDA-MB-231 cells assessed as growth inhibition at 10 ug/ml after 72 hrs by MTT assay; format: functional; details: MDA-MB-231, 72 h, read-out: GI; method in brief: as §1
[1] = Cytotoxicity against human MCF10A cells assessed as growth inhibition at 10 ug/ml after 72 hrs by MTT assay; format: cell-based, MCF-10A; details: read-out: GI
Method in brief: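 MCF10A cells in DMEM/F12 plus 5% horse serum, about 1000 per well, were incubated 12 h, then treated at one final well concentration diluted in DMEM (0.5% DMSO) for 72 h, 37 °C, 5% CO2. Viability was by MTT: 4 h in fresh medium, formazan dissolved in DMSO, absorbance at 570 nm, normalized to vehicle controls. Cisplatin in 1% NaCl, pH 7, was the positive control.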

HeLa = test: Cytotoxicity against human HeLa cells assessed as growth inhibition at 10 ug/ml after 72 hrs by MTT assay; format: functional; details: read-out: GI; method in brief: as §1

SMILES | inhibition of growth at 10 µg/mL (A549) [%] | inhibition of growth at 10 µg/mL (MDA-MB-231) [%] | inhibition at 72 h, 10 ug/ml [1] [%] | inhibition of growth at 10 µg/mL (HeLa) [%]
CC(=O)Oc1ccc(COP(=O)(OCc2ccc(OC(C)=O)cc2)O[C@@H]2[C@@H](OCc3ccccc3)[C@H](OCc3ccccc3)[C@@H](OCc3ccccc3)[C@H](OCc3ccccc3)[C@@H]2OP(=O)(OCc2ccc(OC(C)=O)cc2)OCc2ccc(OC(C)=O)cc2)cc1 | 14.9 | -17.2 | 42.3 | 15.8
C#CCO[C@@H]1[C@@H](OCc2ccccc2)[C@H](OP(=O)(OCc2ccc(OC(C)=O)cc2)OCc2ccc(OC(C)=O)cc2)[C@H](OCc2ccccc2)[C@H](OP(=O)(OCc2ccc(OC(C)=O)cc2)OCc2ccc(OC(C)=O)cc2)[C@H]1OCc1ccccc1 | 9.9 | 8.7 | 38.6 | 100
CC(=O)Oc1ccc(COP(=O)(OCc2ccc(OC(C)=O)cc2)O[C@H]2[C@H](OCc3ccccc3)[C@@H](OP(=O)(OCc3ccc(OC(C)=O)cc3)OCc3ccc(OC(C)=O)cc3)[C@H](OCc3ccccc3)[C@@H](OP(=O)(OCc3ccc(OC(C)=O)cc3)OCc3ccc(OC(C)=O)cc3)[C@H]2OCc2ccccc2)cc1 | 12.8 | -22.3 | 34.9 | 69.3
CC(=O)Oc1ccc(COP(=O)(OCc2ccc(OC(C)=O)cc2)O[C@H]2[C@H](OCc3ccccc3)[C@@H](OCc3ccccc3)[C@@H](OP(=O)(OCc3ccc(OC(C)=O)cc3)OCc3ccc(OC(C)=O)cc3)[C@@H](OP(=O)(OCc3ccc(OC(C)=O)cc3)OCc3ccc(OC(C)=O)cc3)[C@@H]2OCc2ccccc2)cc1 | -1.2 | -2.1 | 15.6 | -6.2
CC(=O)Oc1ccc(COP(=O)(OCc2ccc(OC(C)=O)cc2)O[C@@H]2[C@@H](OCc3ccccc3)[C@@H](OCc3ccccc3)[C@@H](OP(=O)(OCc3ccc(OC(C)=O)cc3)OCc3ccc(OC(C)=O)cc3)[C@H](OP(=O)(OCc3ccc(OC(C)=O)cc3)OCc3ccc(OC(C)=O)cc3)[C@H]2OCc2ccccc2)cc1 | 7.8 | 21.3 | 9.2 | 80
CC(=O)Oc1ccc(COP(=O)(OCc2ccc(OC(C)=O)cc2)O[C@@H]2[C@H](OCc3ccccc3)[C@H](OCc3ccccc3)[C@@H](OP(=O)(OCc3ccc(OC(C)=O)cc3)OCc3ccc(OC(C)=O)cc3)[C@H](OP(=O)(OCc3ccc(OC(C)=O)cc3)OCc3ccc(OC(C)=O)cc3)[C@H]2OCc2ccccc2)cc1 | 6.4 | 11 | 37.4 | 84.5
CC(=O)Oc1ccc(COP(=O)(OCc2ccc(OC(C)=O)cc2)O[C@H]2[C@H](OP(=O)(OCc3ccc(OC(C)=O)cc3)OCc3ccc(OC(C)=O)cc3)[C@@H](OCc3ccccc3)[C@H](OCc3ccccc3)[C@H](OCc3ccccc3)[C@@H]2OP(=O)(OCc2ccc(OC(C)=O)cc2)OCc2ccc(OC(C)=O)cc2)cc1 | 4.7 | 19.2 | 45.1 | 49.5
CC(=O)Oc1ccc(COP(=O)(OCc2ccc(OC(C)=O)cc2)O[C@@H]2[C@@H](OCc3ccccc3)[C@H](OCc3ccccc3)[C@@H](OP(=O)(OCc3ccc(OC(C)=O)cc3)OCc3ccc(OC(C)=O)cc3)[C@@H](OP(=O)(OCc3ccc(OC(C)=O)cc3)OCc3ccc(OC(C)=O)cc3)[C@H]2OCc2ccccc2)cc1 | 9.1 | -11 | 5.1 | -1.2
